From ChEMBL document CHEMBL1152496, “N-Terminal 2,3-diaminopropionic acid (Dap) peptides as efficient methylglyoxal scavengers to inhibit advanced glycation endproduct (AGE) formation” (Bioorg Med Chem, 2009)
Where a SMILES comes first, the peptide text is derived from it. [ ]: non-standard residue; d: D form. dDap = NC[C@@H](N)C(=O)O; Dap = NC[C@H](N)C(=O)O

Tests used:
[1] = Inhibition of alpha-dicarbonyls-induced advanced glycation end product formation assessed as protection against 100 eq. MG-induced insulin degradation at 3.75 mM after 24 hrs by RP-HPLC; parameters: scale not given: the % may be the effect or the level left; conditions: 3750 µM
[2] = Inhibition of alpha-dicarbonyls-induced advanced glycation end product formation assessed as protection against 10 eq. MG-induced insulin degradation at 3.75 mM after 24 hrs by RP-HPLC; format: physicochemical; parameters: scale not given: the % may be the effect or the level left; conditions: 3750 µM
Procedure, shortened: (§1)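 Human insulin (34 µM) was incubated in 10 mM phosphate pH 7.4 with 0.1 M NaCl at 37 °C with MG, ± scavenger at 1.1 mol equiv relative to MG. The standard condition was MG 3.4 mM (100 equiv) with scavenger 3.75 mM for 24 h. Remaining intact insulin was quantified by C18 RP-HPLC (TFA water/acetonitrile gradient) against the insulin-alone control.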

[3] = Inhibition of alpha-dicarbonyls-induced advanced glycation end product formation assessed as protection against 100 eq. MG-induced insulin degradation at 3.75 mM after 24 hrs by RP-HPLC; format: physicochemical; parameters: scale not given: the % may be the effect or the level left; conditions: 3750 µM
Procedure, shortened: as §1

[4] = Inhibition of alpha-dicarbonyls-induced advanced glycation end product formation assessed as protection against MG-induced insulin degradation at 3.75 mM after 7 days by RP-HPLC; format: physicochemical; parameters: scale not given: the % may be the effect or the level left; conditions: 168 h, 3750 µM
Procedure, shortened: as §1

[5] = Inhibition of alpha-dicarbonyls-induced advanced glycation end product formation assessed as protection against MG-induced insulin degradation at 3.75 mM after 5 days by RP-HPLC; format: physicochemical; parameters: scale not given: the % may be the effect or the level left; conditions: 120 h, 3750 µM
Procedure, shortened: as §1

[6] = Inhibition of alpha-dicarbonyls-induced advanced glycation end product formation assessed as protection against 5 eq. MG-induced insulin degradation at 3.75 mM after 24 hrs by RP-HPLC; format: physicochemical; parameters: scale not given: the % may be the effect or the level left; conditions: 3750 µM
Procedure, shortened: as §1

[7] = Inhibition of alpha-dicarbonyls-induced advanced glycation end product formation assessed as protection against MG-induced insulin degradation at 3.75 mM after 2 days by RP-HPLC; format: physicochemical; parameters: scale not given: the % may be the effect or the level left; conditions: 48 h, 3750 µM
Procedure, shortened: as §1

[8] = Cytotoxicity in human EAhy926 cells assessed as viable cells at 1 mM after 48 hrs by MTT assay
[9] = Inhibition of alpha-dicarbonyls-induced advanced glycation end product formation assessed as protection against MG-induced loss of bovine pancreatic RNaseA enzyme activity after 48 hrs […]; format: physicochemical; parameters: concentration or dose not given beside the values; conditions: cattle
Procedure, shortened: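 RNase A was pre-incubated with equimolar MG ± scavenger at 37 °C, pH 7.4. The glycated enzyme (10 µg/mL) was added to a methylene blue–yeast RNA solution (600 µg/mL RNA working concentration), and remaining activity was compared with control.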

[10] = Cytoprotective activity against MG-induced cytotoxicity in human EAhy926 cells assessed as viable cells at 1 mM after 48 hrs by MTT assay; conditions: EA.hy 926
[11] = Inhibition of alpha-dicarbonyls-induced advanced glycation end product formation assessed as protection against MG-induced chicken lysozyme degradation after 48 hrs by SDS-PAGE; format: physicochemical
Procedure, shortened: (§2)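 Protein stock (10–15 mg/mL in phosphate buffer) was incubated with MG ± scavenger at 37 °C, pH 7.4, for 48 h, then stored at −20 °C until SDS–PAGE. For RNase A, MG was equimolar to protein and scavenger was 1.1 mol per mol MG.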

[12] = Inhibition of alpha-dicarbonyls-induced advanced glycation end product formation assessed as protection against MG-induced bovine pancreatic RNaseA degradation after 48 hrs by SDS-PAGE; format: physicochemical; conditions: cattle
Procedure, shortened: as §2

[13] = Mutagenic activity in Salmonella Typhimurium TA98 at 51.7 uM after 60 hrs by Ames test in presence of human S9 fraction; conditions: salmonella enterica subsp. enterica serovar typhimurium, s9, 60 h
[14] = Mutagenic activity in Salmonella Typhimurium at 51.7 uM after 60 hrs by Ames test in presence of human S9 fraction; conditions: salmonella enterica subsp. enterica serovar typhimurium, s9, 60 h
[15] = Mutagenic activity in Salmonella Typhimurium TA98 at 0.1 to 10 uM after 60 hrs by Ames test in presence of human S9 fraction and MG; format: toxicity; conditions: salmonella enterica subsp. enterica serovar typhimurium, s9, 60 h
Procedure, shortened: (§3)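 Ames assay used a mix of S. typhimurium TA7001–TA7006 and, separately, TA98. Test substance (10, 1, 0.1 µM; alone or with MG; MG alone 10 µM) was incubated ± human liver S9 at 37 °C for 90 min, then in indicator medium for 60 h. Positive controls were 2-aminoanthracene, 4-nitroquinoline N-oxide and 2-nitrofluorene; solvent was the negative control. Duplicate experiments, 48 wells per point.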

[16] = Inhibition of alpha-dicarbonyls-induced advanced glycation end product formation assessed as protection against MG-induced human glyoxalase1 degradation after 24 hrs by […]; format: physicochemical
Procedure, shortened: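 Human glyoxalase I was incubated with MG (protein/MG 1/1) ± scavenger (1.1 or 2.2 equiv) at 37 °C, pH 7.4, for 24 h, then stored at −20 °C. Mobility shift was analysed by non-denaturing PAGE.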

[17] = Mutagenic activity in Salmonella Typhimurium at 0.1 to 10 uM after 60 hrs by Ames test in absence of human S9 fraction and in presence of MG; format: toxicity; conditions: salmonella enterica subsp. enterica serovar typhimurium, s9, 60 h
Procedure, shortened: as §3

[18] = Mutagenic activity in Salmonella Typhimurium at 0.1 to 10 uM after 60 hrs by Ames test in absence of human S9 fraction; format: toxicity; conditions: salmonella enterica subsp. enterica serovar typhimurium, s9, 60 h
Procedure, shortened: as §3

[19] = Mutagenic activity in Salmonella Typhimurium TA98 at 0.1 to 10 uM after 60 hrs by Ames test in presence of human S9 fraction; format: toxicity; conditions: salmonella enterica subsp. enterica serovar typhimurium, s9, 60 h
Procedure, shortened: as §3

[20] = Inhibition of alpha-dicarbonyls-induced advanced glycation end product formation assessed as protection against MG-induced loss of human glyoxalase1 enzyme activity after 48 hrs […]; format: physicochemical; parameters: scale not given: the % may be the effect or the level left; conditions: 24 h; in the assay text read “24 hrs” for “48 hrs”
Procedure, shortened: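 Human glyoxalase I was pre-incubated with equimolar MG ± scavenger. Substrate hemithioacetal was formed from 2 mM MG and 2 mM reduced glutathione in 50 mM sodium phosphate pH 6.6 (20 min, 37 °C; ~600 µM) and equilibrated 15 min. Enzyme was then added, and S-D-lactoylglutathione formation was followed at 240 nm. One unit = 1 µmol per min.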

[21] = Mutagenic activity in Salmonella Typhimurium at 0.1 to 10 uM after 60 hrs by Ames test in presence of human S9 fraction; format: toxicity; conditions: salmonella enterica subsp. enterica serovar typhimurium, s9, 60 h
Procedure, shortened: as §3

[22] = Mutagenic activity in Salmonella Typhimurium TA98 at 0.1 to 10 uM after 60 hrs by Ames test in absence of human S9 fraction and in presence of MG; format: toxicity; conditions: salmonella enterica subsp. enterica serovar typhimurium, s9, 60 h
Procedure, shortened: as §3

NC[C@@H](N)C(=O)NC(Cc1ccc(F)cc1)C(=O)O (mixture of isomers)
Activity [1]: 53%

CC(C)C[C@H](NC(=O)[C@H](N)CN)C(=O)O
Activity [2]: 90% | Activity [1]: 83% | Activity [3]: 83% | Activity [4]: 88% | Activity [5]: 85% | Activity [6]: 90% | Activity [7]: 88%

C[C@@H](NC(=O)[C@H](N)CN)C(=O)O (H-[dDap]-[dA]-OH)
Activity [1]: 71% | viability at 1000 µM [8]: 72% | Activity [9]: 87% | viability at 1000 µM [10]: 71%

N[C@@H](CS)C(=O)O [CYSTEINE]
Activity [1]: 69%

NCCCC[C@H](N)C(=O)O [LYSINE]
Activity [1]: 0%

CC(C)C[C@@H](NC(=O)[C@H](N)CN)C(=O)O
Activity [1]: 84%

NC[C@@H](N)C(=O)N[C@H](CC(=O)O)C(=O)O
Activity [1]: 61%

CC[C@H](C)[C@H](NC(=O)[C@@H](N)CN)C(=O)O (H-[Dap]-Ile-OH)
Activity [1]: 75% | viability at 1000 µM [8]: 86% | Activity [9]: 91% | viability at 1000 µM [10]: 79%

N=C(N)NN [PIMAGEDINE]
Activity [1]: 85% | viability at 1000 µM [8]: 94% | Activity [9]: 70% | viability at 1000 µM [10]: 75%

CC(C)[C@H](NC(=O)[C@@H](N)CN)C(=O)O (H-[Dap]-Val-OH)
Activity [1]: 71% | Activity [11]: Active | viability at 1000 µM [8]: 96% | Activity [9]: 91% | viability at 1000 µM [10]: 93% | Activity [12]: Active

Nc1ccc2cc3ccccc3cc2c1 [2-AMINOANTHRACENE]
Activity [13]: Toxic | Activity [14]: Toxic

CC(C)C[C@H](NC(=O)[C@@H](N)CN)C(=O)O
Activity [15]: Non-toxic | Activity [16]: Active | Activity [1]: 87% | Activity [11]: Active | Activity [17]: Non-toxic | Activity [18]: Non-toxic | viability at 1000 µM [8]: 78% | Activity [19]: Non-toxic | Activity [9]: 94% | Activity [20]: 96% | viability at 1000 µM [10]: 69% | Activity [21]: Non-toxic | Activity [12]: Active | Activity [22]: Non-toxic

NC[C@H](N)C(=O)NCC(=O)O (H-[Dap]-Gly-OH)
Activity [1]: 67% | viability at 1000 µM [8]: 57% | Activity [9]: 86% | viability at 1000 µM [10]: 54%

CCCCCCCCCCCCCCCCOC(=O)[C@H](CC(C)C)NC(=O)C(N)CN (single isomer, unassigned)
Activity [1]: 74% | viability at 1000 µM [8]: 23% | viability at 1000 µM [10]: 33%

NC[C@@H](N)C(=O)N[C@H](Cc1ccccc1)C(=O)O
Activity [1]: 66% | Activity [9]: 70%

NCCC(=O)N[C@@H](Cc1cnc[nH]1)C(=O)O [CARNOSINE]
Activity [1]: 0% | viability at 1000 µM [8]: 97% | viability at 1000 µM [10]: 54%
